Experimental data: ChEMBL document CHEMBL5705889, “Novel mutant-selective EGFR kinase inhibitors against EGFR T790M” (Nature, 2009)
pIC50, pKd: −log10 of the molar value. Calls of active or inactive are those of the source. The calls are words filed in the database; no cut-off is given here.

Experiments:
cells = type: functional, cell-based; details: Homo sapiens, HCC827 Gefitinib-resistant (GR) cell, 72 h
Calu-3 = assay: cells; type: functional, cell-based; details: Homo sapiens, Calu-3, 72 h
BaF3 [1] = assay: cells; type: functional, cell-based; details: Mus musculus, BaF3, 72 h
BaF3 [2] = assay: cells; type: functional, cell-based; details: Mus musculus, BaF3, 72 h; remark: listed apart in the source
BaF3 [3] = assay: cells; type: functional, cell-based; details: Mus musculus, BaF3, 72 h; remark: listed apart in the source
[4] = molecular target: Tyrosine-protein kinase Blk (Homo sapiens, UniProt P51451); assay: Binding affinity to BLK (unknown origin) assessed as dissociation constant
Tyrosine-protein kinase Blk, sequence (P51451 whole entry): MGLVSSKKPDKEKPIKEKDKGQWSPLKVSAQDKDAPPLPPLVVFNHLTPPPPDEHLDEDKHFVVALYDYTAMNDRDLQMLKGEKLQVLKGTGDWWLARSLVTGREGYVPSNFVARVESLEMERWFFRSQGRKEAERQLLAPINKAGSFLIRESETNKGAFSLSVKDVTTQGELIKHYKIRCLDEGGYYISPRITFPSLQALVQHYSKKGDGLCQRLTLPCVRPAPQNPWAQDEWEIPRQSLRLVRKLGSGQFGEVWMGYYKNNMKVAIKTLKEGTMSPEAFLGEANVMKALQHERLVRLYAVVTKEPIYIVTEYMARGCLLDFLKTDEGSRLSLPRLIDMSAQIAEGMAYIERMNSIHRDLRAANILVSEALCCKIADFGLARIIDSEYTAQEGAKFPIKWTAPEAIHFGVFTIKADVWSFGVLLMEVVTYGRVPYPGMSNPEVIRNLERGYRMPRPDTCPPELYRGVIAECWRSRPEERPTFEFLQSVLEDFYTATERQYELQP

[5] = molecular target: Tyrosine-protein kinase BTK (Homo sapiens, UniProt Q06187); assay: Binding affinity to BTK (unknown origin) assessed as dissociation constant
Tyrosine-protein kinase BTK, sequence (Q06187 whole entry): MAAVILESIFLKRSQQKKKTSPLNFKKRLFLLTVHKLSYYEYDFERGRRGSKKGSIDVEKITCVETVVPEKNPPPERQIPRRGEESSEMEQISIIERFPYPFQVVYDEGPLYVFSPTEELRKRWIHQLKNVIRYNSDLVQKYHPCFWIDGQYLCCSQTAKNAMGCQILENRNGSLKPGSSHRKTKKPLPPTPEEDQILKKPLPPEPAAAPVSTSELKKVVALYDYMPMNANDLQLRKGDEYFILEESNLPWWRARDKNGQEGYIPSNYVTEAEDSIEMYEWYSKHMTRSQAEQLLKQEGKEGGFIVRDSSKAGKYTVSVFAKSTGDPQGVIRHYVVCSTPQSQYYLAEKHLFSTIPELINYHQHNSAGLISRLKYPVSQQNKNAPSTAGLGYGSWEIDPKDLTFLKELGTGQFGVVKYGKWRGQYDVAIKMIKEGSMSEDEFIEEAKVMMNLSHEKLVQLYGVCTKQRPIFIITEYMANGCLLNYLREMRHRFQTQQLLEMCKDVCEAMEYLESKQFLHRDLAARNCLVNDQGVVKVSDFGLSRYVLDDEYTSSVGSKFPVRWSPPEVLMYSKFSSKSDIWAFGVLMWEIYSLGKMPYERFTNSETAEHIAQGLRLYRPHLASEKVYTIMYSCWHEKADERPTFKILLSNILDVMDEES

[6] = molecular target: Serine/threonine-protein kinase DCLK3 (Homo sapiens, UniProt Q9C098); assay: Binding affinity to DCAMKL3 (unknown origin) assessed as dissociation constant
Serine/threonine-protein kinase DCLK3, sequence (Q9C098 whole entry): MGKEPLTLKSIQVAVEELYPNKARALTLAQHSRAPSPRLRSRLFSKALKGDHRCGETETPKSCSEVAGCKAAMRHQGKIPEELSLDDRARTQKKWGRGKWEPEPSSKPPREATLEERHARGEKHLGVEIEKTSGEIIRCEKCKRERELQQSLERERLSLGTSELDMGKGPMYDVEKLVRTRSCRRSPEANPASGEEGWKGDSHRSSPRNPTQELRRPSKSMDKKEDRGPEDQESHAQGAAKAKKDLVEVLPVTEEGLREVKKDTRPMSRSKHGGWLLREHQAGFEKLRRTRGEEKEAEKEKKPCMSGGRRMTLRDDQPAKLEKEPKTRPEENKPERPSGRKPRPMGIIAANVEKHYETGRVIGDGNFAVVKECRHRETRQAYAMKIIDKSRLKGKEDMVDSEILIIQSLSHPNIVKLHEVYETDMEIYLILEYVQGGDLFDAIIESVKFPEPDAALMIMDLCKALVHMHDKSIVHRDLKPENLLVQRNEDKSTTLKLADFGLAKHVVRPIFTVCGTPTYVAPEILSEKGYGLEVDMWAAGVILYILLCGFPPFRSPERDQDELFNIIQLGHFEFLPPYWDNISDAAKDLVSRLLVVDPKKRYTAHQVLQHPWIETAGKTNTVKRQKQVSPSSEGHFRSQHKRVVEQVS

[7] = molecular target: Receptor-type tyrosine-protein kinase FLT3 (Homo sapiens, UniProt P36888, D835Y); assay: Binding affinity to FLT3 D835Y mutant (unknown origin) assessed as dissociation constant
eIF-2-alpha kinase GCN2 = eIF-2-alpha kinase GCN2 (Homo sapiens, UniProt Q9P2K8); assay: Binding affinity to GCN2 (unknown origin) assessed as dissociation constant
eIF-2-alpha kinase GCN2, sequence (Q9P2K8 whole entry): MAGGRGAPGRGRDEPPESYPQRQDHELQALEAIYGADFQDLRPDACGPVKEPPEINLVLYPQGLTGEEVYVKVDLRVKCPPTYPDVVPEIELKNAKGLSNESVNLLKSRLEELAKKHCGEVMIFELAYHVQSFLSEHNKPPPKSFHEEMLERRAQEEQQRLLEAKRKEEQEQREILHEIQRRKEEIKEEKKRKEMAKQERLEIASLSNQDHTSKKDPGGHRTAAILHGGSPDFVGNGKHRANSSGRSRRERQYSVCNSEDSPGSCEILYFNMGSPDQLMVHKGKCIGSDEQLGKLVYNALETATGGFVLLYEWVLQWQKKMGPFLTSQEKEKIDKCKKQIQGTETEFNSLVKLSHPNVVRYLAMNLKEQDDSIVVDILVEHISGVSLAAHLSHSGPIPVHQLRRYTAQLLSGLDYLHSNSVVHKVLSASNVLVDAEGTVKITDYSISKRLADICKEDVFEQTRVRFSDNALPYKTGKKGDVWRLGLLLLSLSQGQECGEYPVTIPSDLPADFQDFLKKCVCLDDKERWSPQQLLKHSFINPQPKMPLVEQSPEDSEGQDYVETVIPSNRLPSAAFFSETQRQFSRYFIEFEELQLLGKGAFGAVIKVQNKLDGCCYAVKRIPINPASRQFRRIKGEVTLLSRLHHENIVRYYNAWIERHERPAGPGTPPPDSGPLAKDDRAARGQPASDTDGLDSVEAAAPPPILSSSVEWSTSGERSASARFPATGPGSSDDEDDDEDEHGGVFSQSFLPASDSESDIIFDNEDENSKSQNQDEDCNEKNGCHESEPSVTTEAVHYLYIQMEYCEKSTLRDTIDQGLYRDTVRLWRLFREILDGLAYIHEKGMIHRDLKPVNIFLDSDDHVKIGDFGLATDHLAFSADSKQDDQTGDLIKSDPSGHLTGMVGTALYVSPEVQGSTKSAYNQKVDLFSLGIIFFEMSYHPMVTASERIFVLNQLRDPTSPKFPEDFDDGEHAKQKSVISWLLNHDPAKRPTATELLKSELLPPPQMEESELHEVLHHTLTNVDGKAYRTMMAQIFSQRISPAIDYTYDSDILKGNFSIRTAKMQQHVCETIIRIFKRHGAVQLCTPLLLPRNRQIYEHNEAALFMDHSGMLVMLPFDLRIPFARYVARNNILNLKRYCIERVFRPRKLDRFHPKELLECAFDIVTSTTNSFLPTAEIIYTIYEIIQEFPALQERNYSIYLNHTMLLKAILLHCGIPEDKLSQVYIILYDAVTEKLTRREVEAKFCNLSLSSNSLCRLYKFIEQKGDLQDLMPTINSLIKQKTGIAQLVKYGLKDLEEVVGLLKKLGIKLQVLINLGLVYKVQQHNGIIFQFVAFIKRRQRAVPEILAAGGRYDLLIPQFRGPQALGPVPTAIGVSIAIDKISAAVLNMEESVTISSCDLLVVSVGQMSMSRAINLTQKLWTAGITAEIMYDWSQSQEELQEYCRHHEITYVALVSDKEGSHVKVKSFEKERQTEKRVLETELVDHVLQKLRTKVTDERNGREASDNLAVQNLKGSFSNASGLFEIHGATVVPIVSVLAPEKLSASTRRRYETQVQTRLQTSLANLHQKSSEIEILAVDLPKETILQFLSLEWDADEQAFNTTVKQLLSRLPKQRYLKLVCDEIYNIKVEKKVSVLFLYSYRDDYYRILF

[8] = molecular target: Tyrosine-protein kinase ITK/TSK (Homo sapiens, UniProt Q08881); assay: Binding affinity to ITK (unknown origin) assessed as dissociation constant
Tyrosine-protein kinase ITK/TSK, sequence (Q08881 whole entry): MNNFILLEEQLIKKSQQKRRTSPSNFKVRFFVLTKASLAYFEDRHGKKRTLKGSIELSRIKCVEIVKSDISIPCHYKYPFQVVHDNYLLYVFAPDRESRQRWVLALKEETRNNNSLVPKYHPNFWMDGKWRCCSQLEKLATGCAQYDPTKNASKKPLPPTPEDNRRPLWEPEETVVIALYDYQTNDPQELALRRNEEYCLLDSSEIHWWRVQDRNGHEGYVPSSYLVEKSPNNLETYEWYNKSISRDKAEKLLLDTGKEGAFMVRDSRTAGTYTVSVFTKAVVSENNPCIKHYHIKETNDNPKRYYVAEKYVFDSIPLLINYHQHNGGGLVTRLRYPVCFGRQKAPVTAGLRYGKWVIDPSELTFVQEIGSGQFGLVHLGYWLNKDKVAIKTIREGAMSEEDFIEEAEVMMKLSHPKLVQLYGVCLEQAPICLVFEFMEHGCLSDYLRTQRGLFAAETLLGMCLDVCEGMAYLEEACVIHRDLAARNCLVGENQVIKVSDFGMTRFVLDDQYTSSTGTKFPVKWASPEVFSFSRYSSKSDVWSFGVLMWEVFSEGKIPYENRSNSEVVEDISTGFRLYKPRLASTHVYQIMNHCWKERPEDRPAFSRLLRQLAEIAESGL

[9] = molecular target: NUAK family SNF1-like kinase 2 (Homo sapiens, UniProt Q9H093); assay: Binding affinity to SNARK (unknown origin) assessed as dissociation constant
NUAK family SNF1-like kinase 2, sequence (Q9H093 whole entry, the tested form may be a part): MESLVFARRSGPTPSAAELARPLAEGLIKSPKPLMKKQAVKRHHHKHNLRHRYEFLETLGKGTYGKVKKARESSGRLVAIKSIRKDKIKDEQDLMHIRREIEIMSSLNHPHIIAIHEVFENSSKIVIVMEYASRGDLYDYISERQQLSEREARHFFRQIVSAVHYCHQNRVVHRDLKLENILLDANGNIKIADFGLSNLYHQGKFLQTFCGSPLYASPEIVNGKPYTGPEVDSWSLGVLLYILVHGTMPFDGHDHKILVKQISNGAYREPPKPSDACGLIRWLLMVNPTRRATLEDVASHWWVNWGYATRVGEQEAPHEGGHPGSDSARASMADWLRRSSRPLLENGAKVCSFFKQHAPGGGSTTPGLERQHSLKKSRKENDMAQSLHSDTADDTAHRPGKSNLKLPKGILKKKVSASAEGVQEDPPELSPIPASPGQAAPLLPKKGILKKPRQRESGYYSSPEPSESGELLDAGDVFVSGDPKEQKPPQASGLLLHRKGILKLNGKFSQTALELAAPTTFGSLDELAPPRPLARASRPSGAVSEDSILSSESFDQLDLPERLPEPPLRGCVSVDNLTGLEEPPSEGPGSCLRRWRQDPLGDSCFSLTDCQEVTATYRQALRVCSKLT

[10] = molecular target: Tyrosine-protein kinase JAK2 (Homo sapiens, UniProt O60674); assay: Inhibition of TEL fused JAK2 (unknown origin) transformed in mouse BaF3 cells; type: cell-based
[11] = Volume of distribution at steady state in mouse at 1 mg/kg, iv administered as single dose; type: ADME, organism-based; details: in vivo, read-out: Vdss
[12] = Tmax in mouse at 10 mg/kg, po administered as single dose; type: ADME, organism-based; details: in vivo
[13] = AUC(0 to t) in mouse at 10 mg/kg, po administered as single dose; type: ADME, organism-based; details: in vivo
[14] = Oral bioavailability in mouse at 10 mg/kg administered as single dose; type: ADME, organism-based; details: in vivo
[15] = Drug concentration in mouse plasma at 1 mg/kg, iv administered as single dose and measured after 8 hrs; type: ADME, organism-based
[16] = Drug concentration in mouse plasma at 10 mg/kg, po administered as single dose and measured after 2 hrs; type: ADME, organism-based
Mus musculus [17] = assay: In vivo inhibition of AKT phosphorylation in transgenic mouse harboring EGFR L858R/T790M mutant at 2.5 to 25 mg/kg administered as two doses separated by 16 hours by immunoblot analysis; type: functional, organism-based; details: dose 2.5-25 mg/kg
Mus musculus [18] = assay: Invivo antitumor activity in transgenic mouse harboring EGFR del19/T790M mutant assessed as remodelling/scarring at 25 mg/kg administered via gavage for 2 weeks by H&E staining based analysis; type: functional, organism-based
Method in brief: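 EGFR-TL (L858R/T790M) or exon19 deletion-T790M (TD) inducible bitransgenic mice dosed by oral gavage daily at 25 mg/kg; vehicle 10% 1-methyl-2-pyrrolidinone:90% PEG-300. Tumors followed by MRI; lung histology by standard protocols.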

pIC50 (cells): < 5.48
pIC50 (Calu-3): 5.71
pIC50 (BaF3 [1]): 8.70
pIC50 (BaF3 [2]): 8.70
pIC50 (BaF3 [3]): 7.46
pKd [4]: 6.66
pKd [5]: 7.44
pKd [6]: 6.04
pKd [7]: 7.48
pKd (eIF-2-alpha kinase GCN2): 6.85
pKd [8]: 7.37
pKd [9]: 8.00
pIC50 [10]: 5.42
Vd [11]: 1.54 L/kg
Tmax [12]: 15 min
AUC(0-t) [13]: 2390 ng·h/mL
bioavailability [14]: 24.5%
concentration at 8 h [15]: 8 ng/mL
concentration at 2 h [16]: 422 ng/mL
SMILES: C=CC(=O)Nc1cccc(Oc2nc(Nc3ccc(N4CCN(C)CC4)cc3OC)ncc2Cl)c1
inhibition (Mus musculus [17]): Active
Activity (Mus musculus [18]): Active
